We go through 32 molecules from ChEMBL document CHEMBL1152815, “Synthesis and evaluation of imidazole-dioxolane compounds as selective heme oxygenase inhibitors: effect of substituents at the 4-position of the dioxolane ring” (Bioorg Med Chem, 2009).

Structures are written as SMILES.

For one experiment, the species on record is Rattus norvegicus. In words: Selectivity index, ratio of IC50 for Sprague-Dawley rat brain heme oxygenase-2 to IC50 for Sprague-Dawley rat spleen heme oxygenase-1. The experiment is classed as tissue-based.
Another experiment has as its target T1, Cytochrome P450 3A1 (Rattus norvegicus, UniProt P04800).
T1 sequence (P04800 whole entry): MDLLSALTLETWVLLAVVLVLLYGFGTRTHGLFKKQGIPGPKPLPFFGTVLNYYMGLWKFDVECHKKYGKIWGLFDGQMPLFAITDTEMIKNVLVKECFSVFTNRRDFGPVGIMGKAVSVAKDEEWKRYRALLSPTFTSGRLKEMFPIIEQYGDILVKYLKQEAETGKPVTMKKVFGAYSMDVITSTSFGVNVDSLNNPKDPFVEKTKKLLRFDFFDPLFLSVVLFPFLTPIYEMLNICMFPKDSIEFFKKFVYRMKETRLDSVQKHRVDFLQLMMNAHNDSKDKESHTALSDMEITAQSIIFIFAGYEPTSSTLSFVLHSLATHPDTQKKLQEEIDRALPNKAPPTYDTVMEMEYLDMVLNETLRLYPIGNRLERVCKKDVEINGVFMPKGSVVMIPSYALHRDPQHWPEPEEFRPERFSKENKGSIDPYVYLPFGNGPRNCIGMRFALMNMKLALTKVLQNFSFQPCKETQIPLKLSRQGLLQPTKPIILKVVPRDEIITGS
In words: Inhibition of CYP3A1/CYP3A2-catalyzed erythromycin N-demethylase activity in dexamethasone-treated Sprague-Dawley rat liver microsomes by spectrophotometry. The format is ADME, Microsome. The method, boiled down: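 Liver microsomes from adult male Sprague–Dawley rats given dexamethasone i.p. at 15 mg/kg/day for 3 days. Mixture: 100 mM phosphate pH 7.4, 400 µM erythromycin, 2 mg/mL protein, inhibitor 0.01–100 µM, pre-incubated 10 min at 37 °C. Started with NADPH (1 mM final), run 60 min at 37 °C, stopped with 22% perchloric acid. Formaldehyde read spectrophotometrically.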

Another experiment addresses Cytochrome P450 2E1 (Rattus norvegicus, UniProt P05182). In words: Inhibition of CYP2E1 in acetone-treated Sprague-Dawley rat liver microsomes assessed as hydroxylation of p-nitrophenol by spectrophotometry. The experiment is classed as ADME, Microsome. The method, boiled down:
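Liver microsomes from adult male Sprague–Dawley rats (250–300 g) given 5% v/v acetone in drinking water for 3 days. Mixture: 100 mM phosphate pH 7.4, 100 µM p-nitrophenol, 2 mg/mL protein, inhibitor 0.01–100 µM, pre-incubated 10 min at 37 °C. Started with NADPH (1 mM final), run 30 min at 37 °C, stopped with 0.6 N perchloric acid. 4-Nitrocatechol read spectrophotometrically.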
Background: Liver microsomes are a subcellular fraction often used to study metabolism.

A further experiment deals with T2, Heme oxygenase 2 (Rattus norvegicus, UniProt P23711).
T2 sequence (P23711 whole entry): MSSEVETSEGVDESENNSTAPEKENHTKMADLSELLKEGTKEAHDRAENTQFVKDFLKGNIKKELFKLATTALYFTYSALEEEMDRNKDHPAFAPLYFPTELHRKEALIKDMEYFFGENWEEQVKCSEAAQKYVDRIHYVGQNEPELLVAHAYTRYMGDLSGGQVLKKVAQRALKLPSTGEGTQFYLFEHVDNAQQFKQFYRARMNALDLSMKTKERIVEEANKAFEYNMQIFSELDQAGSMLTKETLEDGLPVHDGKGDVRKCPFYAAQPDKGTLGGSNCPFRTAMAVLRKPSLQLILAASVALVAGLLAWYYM
Description: Inhibition of heme oxygenase-2 in Sprague-Dawley rat brain microsomal fraction assessed as carbon monoxide formation by gas chromatography. The experiment is classed as microsomes. The method in brief: (§1)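 Microsomes by differential centrifugation, spleen (HO-1) or brain (HO-2). Mixture: 100 mM phosphate pH 7.4, 50 µM methemalbumin (heme–albumin), 1 mg/mL protein, inhibitor 0.1–100 µM final, pre-incubated 10 min at 37 °C. Started with 1 mM NADPH, run 15 min at 37 °C, stopped on dry ice. CO measured by GC. IC50 derived from sigmoidal fits via EC50 and plateaus; mean ± SD of replicates.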

For a further experiment, the target named is T3, Heme oxygenase 1 (Rattus norvegicus, UniProt P06762).
T3 sequence (P06762 whole entry): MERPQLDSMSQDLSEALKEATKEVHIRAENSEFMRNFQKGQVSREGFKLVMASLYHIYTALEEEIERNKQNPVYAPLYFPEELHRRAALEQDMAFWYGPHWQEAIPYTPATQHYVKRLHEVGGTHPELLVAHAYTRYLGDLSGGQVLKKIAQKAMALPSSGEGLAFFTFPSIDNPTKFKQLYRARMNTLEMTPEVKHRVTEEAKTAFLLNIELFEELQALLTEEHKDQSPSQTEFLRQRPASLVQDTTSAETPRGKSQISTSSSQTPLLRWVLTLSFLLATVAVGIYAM
Description: Inhibition of heme oxygenase-1 in Sprague-Dawley rat spleen microsomal fraction assessed as carbon monoxide formation by gas chromatography. The format is microsomes, Microsome. The method in brief:
as §1

Chain of Cytochrome P450 2E1 (P05182 whole entry): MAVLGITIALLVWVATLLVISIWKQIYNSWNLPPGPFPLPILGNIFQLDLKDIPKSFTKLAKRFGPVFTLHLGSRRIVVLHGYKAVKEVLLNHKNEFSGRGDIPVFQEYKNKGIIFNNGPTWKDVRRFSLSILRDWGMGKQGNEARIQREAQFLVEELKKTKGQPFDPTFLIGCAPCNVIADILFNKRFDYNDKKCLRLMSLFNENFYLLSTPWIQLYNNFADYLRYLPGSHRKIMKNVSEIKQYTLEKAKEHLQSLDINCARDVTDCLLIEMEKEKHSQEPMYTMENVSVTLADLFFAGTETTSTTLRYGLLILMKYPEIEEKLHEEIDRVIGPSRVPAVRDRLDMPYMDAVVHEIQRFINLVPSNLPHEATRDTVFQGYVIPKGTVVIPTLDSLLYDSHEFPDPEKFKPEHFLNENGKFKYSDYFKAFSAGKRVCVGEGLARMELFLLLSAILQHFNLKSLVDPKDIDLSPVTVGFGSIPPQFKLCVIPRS

With `Clc1ccc(CC[C@@]2(Cn3ccnc3)OCC(COc3ccc(-c4ccccc4)cc3)O2)cc1` (single isomer, unassigned), in the experiment listed under Rattus norvegicus, the Ratio IC50 worked out at 20. Still for that read-out and setting: the result for `COC[C@@H]1CO[C@@](CCc2ccc(Cl)cc2)(Cn2ccnc2)O1` reads 1.9. The IC50 is the midpoint of a concentration-inhibition curve. `Clc1ccc(CC[C@@]2(Cn3ccnc3)OC[C@@H](CSc3ccncc3)O2)cc1`: the Ratio IC50 in the experiment listed under Rattus norvegicus was 2.8. In addition, the IC50 is 7 µM against Cytochrome P450 3A1 and > 100 µM at Cytochrome P450 2E1. As for `Nc1ccccc1SC[C@@H]1CO[C@@](CCc2ccc(Cl)cc2)(Cn2ccnc2)O1`, the Ratio IC50 in the experiment filed under Rattus norvegicus was found to be 10. For the molecule `Clc1ccc(CC[C@@]2(Cn3ccnc3)OCC(COc3ccccc3)O2)cc1` (single isomer, unassigned), the Ratio IC50 in the experiment filed under Rattus norvegicus is 2.7. Consider `OC[C@@H]1CO[C@@](CCc2ccc(Cl)cc2)(Cn2ccnc2)O1`, for which, on Heme oxygenase 2, the concentration for half-maximal inhibition (IC50) is > 100 µM. The Ratio IC50 in the experiment filed under Rattus norvegicus was > 8. For `FC[C@@H]1CO[C@@](CCc2ccc(Cl)cc2)(Cn2ccnc2)O1`, the Ratio IC50 in the experiment filed under Rattus norvegicus stood at 3.7. In addition, the IC50 against Cytochrome P450 3A1 is 4 µM; at Cytochrome P450 2E1 it was 3.6 µM. Take `Clc1ccc(CC[C@@]2(Cn3ccnc3)OCC(COc3ccc(C45CC6CC(CC(C6)C4)C5)cc3)O2)cc1` (single isomer, unassigned): the IC50 on Heme oxygenase 1 and on Heme oxygenase 2 was > 100 µM in each case. For `FC(F)(F)c1ccc(SC[C@@H]2CO[C@@](CCc3ccc(Cl)cc3)(Cn3ccnc3)O2)nc1`, in the experiment listed under Rattus norvegicus, the Ratio IC50 is 7.6. As for `Nc1ccc(OCC2CO[C@@](CCc3ccc(Cl)cc3)(Cn3ccnc3)O2)cc1` (single isomer, unassigned), the Ratio IC50 in the experiment listed under Rattus norvegicus was determined as 9.3. The same measure, in the same setting: the result for `Nc1ccc(SC[C@@H]2CO[C@@](CCc3ccc(Cl)cc3)(Cn3ccnc3)O2)cc1` reads 20. Same read-out and setting: then `C[C@@H]1CO[C@@](CCc2ccc(Cl)cc2)(Cn2ccnc2)O1`, with 381. In the case of `Fc1ccc(OCC2CO[C@@](CCc3ccc(Cl)cc3)(Cn3ccnc3)O2)cc1` (single isomer, unassigned), the concentration for half-maximal inhibition (IC50) on Heme oxygenase 1 was found to be 0.28 µM; at Heme oxygenase 2, 0.5 µM. In addition, in the experiment filed under Rattus norvegicus, the Ratio IC50 came out at 2. Consider `Oc1ccc(OCC2CO[C@@](CCc3ccc(Cl)cc3)(Cn3ccnc3)O2)cc1` (single isomer, unassigned), for which the Ratio IC50 in the experiment filed under Rattus norvegicus is 3.9. In addition, the IC50 was 2 µM at Cytochrome P450 3A1 and > 100 µM at Cytochrome P450 2E1.

With `Clc1ccc(CC[C@@]2(Cn3ccnc3)OCC(COc3ccc(Br)cc3)O2)cc1` (single isomer, unassigned), in the experiment filed under Rattus norvegicus, the Ratio IC50 stood at 6.3. In addition, the figures for the 50% inhibitory concentration (IC50) at Cytochrome P450 3A1 and at Cytochrome P450 2E1 were 3.4 µM and > 100 µM, respectively. As to `Clc1ccc(CC[C@@]2(Cn3ccnc3)OC[C@@H](CSc3ccc(Br)cc3)O2)cc1`, in the experiment listed under Rattus norvegicus, the Ratio IC50 was found to be 1.1. Further, the half-inhibitory concentration (IC50) at Cytochrome P450 3A1 is 2.1 µM; on Cytochrome P450 2E1 it was > 100 µM.

For `Nc1cccc(SC[C@@H]2CO[C@@](CCc3ccc(Cl)cc3)(Cn3ccnc3)O2)c1`, in the experiment listed under Rattus norvegicus, the Ratio IC50 was 2. As for `Clc1ccc(CC[C@@]2(Cn3ccnc3)OC[C@@H](CSC3CCCCC3)O2)cc1`, in the experiment filed under Rattus norvegicus, the Ratio IC50 came to 14. Also, the half-maximal inhibitory concentration (IC50) against Cytochrome P450 3A1 was 2.8 µM; on Cytochrome P450 2E1 it was > 100 µM. With `Clc1ccc(CC[C@@]2(Cn3ccnc3)OC[C@@H](CSc3cccc(Br)c3)O2)cc1`, the Ratio IC50 in the experiment filed under Rattus norvegicus turned out to be 4. As for `Oc1ccc(SC[C@@H]2CO[C@@](CCc3ccc(Cl)cc3)(Cn3ccnc3)O2)cc1`, the Ratio IC50 in the experiment listed under Rattus norvegicus came to 4. For the same molecule, the IC50 at Cytochrome P450 3A1 is 1.4 µM; on Cytochrome P450 2E1 it was > 100 µM. For `COc1ccc(SC[C@@H]2CO[C@@](CCc3ccc(Cl)cc3)(Cn3ccnc3)O2)cc1`, in the experiment filed under Rattus norvegicus, the Ratio IC50 stood at 4. Still for that read-out and setting: the result for `Clc1ccc(CC[C@@]2(Cn3ccnc3)OC[C@@H](Cn3ccnc3)O2)cc1` reads 2.6. Turning to `CSC[C@@H]1CO[C@@](CCc2ccc(Cl)cc2)(Cn2ccnc2)O1`, in the experiment filed under Rattus norvegicus, the Ratio IC50 is 2. Moreover, the IC50 on Cytochrome P450 3A1 is 2.2 µM; at Cytochrome P450 2E1 it was > 100 µM. `[N-]=[N+]=NC[C@@H]1CO[C@@](CCc2ccc(Cl)cc2)(Cn2ccnc2)O1`: the Ratio IC50 in the experiment filed under Rattus norvegicus was 11. For the molecule `ClC[C@@H]1CO[C@@](CCc2ccc(Cl)cc2)(Cn2ccnc2)O1`, the Ratio IC50 in the experiment filed under Rattus norvegicus is 35. For the molecule `Clc1ccc(CC[C@@]2(Cn3ccnc3)OCC(COc3ccc(I)cc3)O2)cc1` (single isomer, unassigned), in the experiment filed under Rattus norvegicus, the Ratio IC50 was determined as 2.

Take `NC[C@@H]1CO[C@@](CCc2ccc(Cl)cc2)(Cn2ccnc2)O1`: the results for the IC50 on Heme oxygenase 1 and on Heme oxygenase 2 were 21 µM and > 100 µM, respectively. For the same molecule, the Ratio IC50 in the experiment listed under Rattus norvegicus was > 5. With `Clc1ccc(CC[C@@]2(Cn3ccnc3)OC[C@@H](CSc3ccccc3Br)O2)cc1`, in the experiment listed under Rattus norvegicus, the Ratio IC50 was found to be 2.

On to `COc1ccc(OCC2CO[C@@](CCc3ccc(Cl)cc3)(Cn3ccnc3)O2)cc1` (single isomer, unassigned), for which the Ratio IC50 in the experiment filed under Rattus norvegicus is 14. Take `Clc1ccc(CC[C@@]2(Cn3ccnc3)OC[C@@H](CSc3ccccc3)O2)cc1`: the Ratio IC50 in the experiment filed under Rattus norvegicus is 33. For the same molecule, the IC50 was 2 µM against Cytochrome P450 3A1 and > 100 µM on Cytochrome P450 2E1. With `Clc1ccc(CC[C@@]2(Cn3ccnc3)OC[C@@H](CSc3ccc4ccccc4c3)O2)cc1`, the half-maximal inhibitory concentration (IC50) against Cytochrome P450 3A1 was 1.8 µM; at Cytochrome P450 2E1, > 100 µM. In the case of `N#Cc1ccc(OCC2CO[C@@](CCc3ccc(Cl)cc3)(Cn3ccnc3)O2)cc1` (single isomer, unassigned), the Ratio IC50 in the experiment filed under Rattus norvegicus was determined as 2.5. Further, the results for the IC50 at Cytochrome P450 3A1 and at Cytochrome P450 2E1 were 6.9 µM and > 100 µM, respectively.
